Results: ChEMBL document CHEMBL5365494, “Bis-6-amidino-benzothiazole Derivative that Cures Experimental Stage 1 African Trypanosomiasis with a Single Dose” (J Med Chem, 2023)
Calls of active or inactive are those of the source. The rule behind the calls is not given here.

Legend:
[1] = Toxicity in BALB/c mouse infected with bioluminescent Trypanosoma brucei brucei GVR35-VSL2 expressing red-shifted luciferase assessed as piloerection in animal at 20 mg/kg, po administered once daily for 4 days; assay type: organism-based; details: in vivo, 96 h, time 4 day
Method in brief: (§1)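 Infected BALB/c mice (bioluminescent T. brucei, 30,000 parasites) dosed i.p. or orally once daily for 4 days starting day 4 post-infection; observed for piloerection, hunching, shaking, lack of activity and body weight change.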

[2] = test system: Trypanosoma brucei; experiment: Antitrypanosomal activity against blood stream form of Trypanosoma brucei 221a variant assessed as parasite growth inhibition at 0.15 to 4.8 nM preincubated for 24 hrs followed by subculturing with fresh medium with compounds and measured after 2 days by resazurin dye based fluorescence analysis; assay type: functional, organism-based; details: dose 0.15-4.8 nM, time 3.0 day
Method in brief: (§2)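 Bloodstream-form T. brucei seeded in flasks at 10^5 mL^-1 with a range of compound concentrations. Every 24 h parasites were sub-cultured back to 10^5 mL^-1 in continued compound presence, through day 10. Growth reported as cumulative parasite number. In a washout arm, parasites were exposed for 3 days, moved to compound-free medium and followed for 12 days.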

[3] = Metabolic stability in mouse liver microsomes assessed as half life at 1 uM measured upto 60 mins in presence of NADPH by LC-MS/MS analysis; assay type: ADME, Microsome; details: 1 h
[4] = Drug localization in kinetoplast of Trypanosoma brucei bloodstream form at 10 ug/ml measured for 180 mins by fluorescence microscopy; assay type: ADME, subcellular; details: 3 h, dose 10 µg/ml
Method in brief: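 Bloodstream-form T. brucei incubated with compound 10 μg mL⁻¹ for 60 or 180 min or 24 h; fixed in 4% PFA, mounted with DAPI, imaged by fluorescence microscopy (ex 550/em 585 nm).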

[5] = test system: Trypanosoma brucei; experiment: Resistant development in Trypanosoma brucei harboring aqp null mutants assessed as fold reduction in sensitivity incubated for 48 hrs by resazurin dye based analysis relative to control; assay type: functional
Method in brief: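 Tbaqp null mutant bloodstream lines tested in the 48 h resazurin microtiter assay: 2.5×10^4 parasites mL^-1 at 37 °C, then 16 h with resazurin and fluorescence read-out. EC50 found for each line in triplicate.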

[6] = Apparent permeability across basolateral to apical side in MDCK-MDR1 cells at 10 uM measured for 60 mins by LC-MS/MS analysis; assay type: ADME, cell-based, Canis lupus familiaris; details: dog, mdck-mdr1, 1 h, 10 µM
Method in brief: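 MDCKII-hMDR1 monolayers on inserts, compound 10 μM (1% DMSO) in duplicate, 60 min at 37 °C, bidirectional, with and without elacridar 2 μM. Amprenavir as P-gp control, Lucifer yellow for monolayer integrity; compound quantified by LC–MS/MS.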

[7] = test system: Trypanosoma brucei; experiment: Antitrypanosomal activity against blood stream form of Trypanosoma brucei 221a variant assessed as lethality at >=1.2 nM incubated for 3 days followed by replacement with fresh medium without compound and measured for 12 days by resazurin dye based fluorescence analysis relative to control; assay type: functional; details: time 3 day; method in brief: as §2
[8] = Toxicity in BALB/c mouse infected with bioluminescent Trypanosoma brucei brucei GVR35-VSL2 expressing red-shifted luciferase assessed as lack of activity in animal at 0.25 to 20 mg/kg, ip administered once daily for 4 days; assay type: organism-based; details: in vivo, 96 h, dose 0.25-20 mg/kg, time 4 day; method in brief: as §1
[9] = Toxicity in BALB/c mouse infected with bioluminescent Trypanosoma brucei brucei GVR35-VSL2 expressing red-shifted luciferase assessed as piloerection in animal at 0.25 to 20 mg/kg, ip administered once daily for 4 days; assay type: organism-based; details: in vivo, 96 h, dose 0.25-20 mg/kg, time 4 day; method in brief: as §1
[10] = Toxicity in BALB/c mouse infected with bioluminescent Trypanosoma brucei brucei GVR35-VSL2 expressing red-shifted luciferase assessed as body weight loss at 20 mg/kg, ip administered once daily for 4 days; assay type: organism-based; details: in vivo, 96 h, time 4 day; method in brief: as §1
[11] = test system: Trypanosoma brucei brucei; experiment: Antitrypanosomal activity against stage-1 bioluminescent Trypanosoma brucei brucei GVR35-VSL2 expressing red-shifted luciferase infected in BALB/c mouse assessed as reduction in parasite growth without relapse at 5 to 20 mg/kg, ip administered once daily for 4 days starting from 4 days post infection by luciferase based bioluminescence assay; assay type: functional, organism-based; details: dose 5-20 mg/kg, time 4.0 day
Method in brief: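 BALB/c mice infected with 30,000 bioluminescent bloodstream-form T. brucei; dosing i.p. or oral from 4 days post-infection, single or once daily for 4 days. Monitored by in vivo imaging after i.p. d-luciferin 150 mg kg⁻¹ under isoflurane, with total body flux from dorsal plus ventral images. Cure required negativity by both in vivo and ex vivo imaging.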

[12] = test system: Trypanosoma brucei; experiment: Resistance development in blood stream form of Trypanosoma brucei assessed as fold increase in resistance at 10 ug/ml preincubated for 6 hrs with bafilomycin Al followed by compound addition and measured after 48 hrs by resazurin dye-based analysis; assay type: functional; details: dose 10 µg/ml
Method in brief: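 Bloodstream-form T. brucei pre-incubated 6 h in 4 or 8 nM bafilomycin A1, then given compound and kept in BafA1. The run then followed the 48 h microtiter resazurin assay: start at 2.5×10^4 mL^-1, 37 °C, 16 h resazurin, fluorescence ex 545/em 590 nm. Done in triplicate.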

[13] = Cytotoxicity against rat L6 cells assessed as cell growth inhibition incubated for 6 days by resazurin dye based assay; assay type: toxicity
Method in brief: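 Rat L6 myoblasts seeded at 1×10⁴ mL⁻¹ in RPMI-1640 with a range of compound concentrations, 6 days at 37 °C; resazurin added, 6 h further, fluorescence ex 545/em 590 nm.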

[14] = Drug localization in lysosomes of Trypanosoma brucei bloodstream form at 10 ug/ml measured after 6 hrs in presence of bafilomycin Al by TbCatL antibody based immunofluorescence microscopy; assay type: ADME, subcellular, Lysosome; details: dose 10 µg/ml
Method in brief: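 Parasites exposed to compound 10 μg mL⁻¹ for 6 h, with or without BafA1 8 nM; fixed 4% PFA, permeabilized 0.1% Triton X-100, blocked 1% BSA, rabbit anti-TbCatL 1:200 overnight at 4 °C, then Alexa 488 anti-rabbit 2 μg mL⁻¹ 1 h at 37 °C; fluorescence microscopy.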

[15] = Drug localization in lysosomes of Trypanosoma brucei bloodstream form assessed as colocalization at 10 ug/ml incubated upto 180 mins by LysoTrack dye based fluorescence microscopy; assay type: ADME, subcellular, Lysosome; details: 3 h, dose 10 µg/ml
Method in brief: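 Parasites pre-loaded with 100 nM LysoTracker for 45 min, washed, then exposed to compound 10 μg mL⁻¹; aliquots fixed in 4% PFA at each timepoint, DAPI-mounted, imaged by fluorescence microscopy.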

## CS(=O)(=O)O.CS(=O)(=O)O.N=C(N)c1ccc2nc(C3CCC(c4nc5ccc(C(=N)N)cc5s4)CC3)sc2c1 (stereo not given)
[1]
  Activity: Non-Toxic
[2]
  Activity: Active
[3]
  t1/2: > 60 min
[4]
  Drug uptake: Not Active
[5]
  fold change (FC): 1.3
[6]
  Papp: 0.4 10^-6 cm/s
[7]
  Activity: 100%
[8]
  Activity: Non-Toxic
[9]
  Activity: Non-Toxic
[10]
  Activity: < 10%
[11]
  Activity: Active
[12]
  fold change (FC): 5
[13]
  EC50 at 6 days: 13.4 µM
[14]
  Drug uptake: Not Active
[15]
  Drug uptake: Active
